Assay results as given in ChEMBL document CHEMBL4130635, “2,4-Diaminoquinazolines as Dual Toll-like Receptor (TLR) 7/8 Modulators for the Treatment of Hepatitis B Virus” (J Med Chem, 2018).
Calls of active or inactive are those of the source. The calls are words filed in the database; no cut-off is given here.

Key:
Cynomolgus monkey [1] = experiment: Induction of ISG response in cynomolgus monkey plasma assessed as upregulation of Isg15 mRNA expression at 9 mg/kg, po after 24 hrs by Fluidigm RT-qPCR analysis (reference value: 1); format: functional, Macaca fascicularis
Procedure, shortened: (§1)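 Cynomolgus monkeys, single oral doses of 1, 3, 9 and 30 mg/kg with a planned 2-week wash-out between doses. Systemic ISG (ISG15, Mx1, OAS1) mRNA was measured by Fluidigm RT-qPCR at 1, 2, 4, 8 and 24 h postdose.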

Liver [2] = experiment: Effect on cytokine profile in C57BL/6J mouse liver assessed as IL-12p70 levels at 0.3 mg/kg, po by multiplex assay (reference value: 5 pg/g); format: functional, organism-based
Procedure, shortened: (§2)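 Single oral gavage in 20% HP-β-CD to healthy C57BL/6 mice, groups of 15 at 0.3, 1, 3, 10 or 30 mg/kg. Three mice per group sacrificed at 0.5, 1, 2, 4 or 7 h. Plasma and liver cytokines by multiplex, maximum level reported, rounded to nearest multiple of 5.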

Plasma [3] = experiment: Effect on cytokine profile in C57BL/6J mouse plasma assessed as IL-12p70 levels at 10 mg/kg, po by multiplex assay (reference value: 560 pg/ml); format: functional; procedure, shortened: as §2
Liver [4] = experiment: Effect on cytokine profile in C57BL/6J mouse liver assessed as IL-12p70 levels at 3 mg/kg, po by multiplex assay (reference value: 5 pg/g); format: functional, organism-based; procedure, shortened: as §2
Plasma [5] = experiment: Proinflammatory activity in C57BL/6J mouse plasma assessed as IL-6 levels at 0.3 mg/kg, po by multiplex assay (reference value: 505 pg/ml); format: functional
[6] = Protein binding in rat plasma fraction at 5 uM after 4.5 hrs LC-MS/MS-based rapid equilibrium dialysis method; format: ADME, cell-free; conditions: read-out: PPB (converted)
Cynomolgus monkey [7] = experiment: Activation of monocytes in cynomolgus monkey plasma assessed as upregulation of IL1Ra levels at 3 mg/kg, po after 24 hrs by Luminex assay (reference value: 320 pg/ml); format: functional, Macaca fascicularis
[8] = Cmax in C57BL/6J mouse liver at 0.3 mg/kg, po by LC-MS analysis; format: ADME, organism-based; parameters: dose 0.3 mg/kg, route oral
Procedure, shortened: (§3)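 Healthy C57BL/6 mice, groups of 15, given a single oral dose (0.3, 1, 3, 10 or 30 mg/kg) in 20% HP-β-CD. Blood drawn at 0.5 h. Three mice per group sacrificed at 0.5, 1, 2, 4 or 7 h, and compound in plasma and liver measured by LC−MS. Values rounded to whole numbers.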

[9] = Cmax in C57BL/6J mouse liver at 10 mg/kg, po by LC-MS analysis; format: ADME, organism-based; parameters: dose 10 mg/kg, route oral; procedure, shortened: as §3
Plasma [10] = experiment: Upregulation of IP-10 mRNA expression levels in C57BL/6J mouse plasma at 0.3 mg/kg, po by RT-qPCR analysis (reference value: 1); format: functional
Liver [11] = experiment: Proinflammatory activity in C57BL/6J mouse liver assessed as IL-6 levels at 0.3 mg/kg, po by multiplex assay (reference value: 10 pg/g); format: functional, organism-based
Cynomolgus monkey [12] = experiment: Proinflammatory activity in cynomolgus monkey plasma assessed as TNFalpha levels at 1 mg/kg, po after 24 hrs by Luminex assay (reference value: 285 pg/ml); format: functional, organism-based; conditions: Macaca fascicularis
[13] = Solubility of the compound in FaSSIF; format: physicochemical
Plasma [14] = experiment: Proinflammatory activity in C57BL/6J mouse plasma assessed as CXCL-1 levels at 3 mg/kg, po by multiplex assay (reference value: 230 pg/ml); format: functional
Cynomolgus monkey [15] = experiment: Activation of monocytes in cynomolgus monkey plasma assessed as upregulation of MCP1 levels at 1 mg/kg, po after 24 hrs by Luminex assay (reference value: 385 pg/ml); format: functional, Macaca fascicularis
Liver [16] = experiment: Proinflammatory activity in C57BL/6J mouse liver assessed as TNFalpha levels at 30 mg/kg, po by multiplex assay (reference value: 15 pg/g); format: functional
Liver [17] = experiment: Proinflammatory activity in C57BL/6J mouse liver assessed as TNFalpha levels at 10 mg/kg, po by multiplex assay (reference value: 15 pg/g); format: functional
Liver [18] = experiment: Proinflammatory activity in C57BL/6J mouse liver assessed as IL-1beta levels at 10 mg/kg, po by multiplex assay; format: functional
[19] = Intrinsic clearance in human liver microsomes assessed per mg protein at 1 uM up to 60 mins; format: ADME, microsome; conditions: read-out: CLH
Cynomolgus monkey [20] = experiment: Anti-inflammatory activity in cynomolgus monkey plasma assessed as IL-10 levels at 9 mg/kg, po after 24 hrs by Luminex assay (reference value: 195 pg/ml); format: functional, Macaca fascicularis
Liver [21] = experiment: Effect on cytokine profile in C57BL/6J mouse liver assessed as IL-12p70 levels at 10 mg/kg, po by multiplex assay (reference value: 5 pg/g); format: functional; procedure, shortened: as §2
[22] = system: Toll-like receptor 7/8 (Homo sapiens); experiment: Agonist activity at TLR7/8 in human PBMCs assessed as decrease in intracellular HBV RNA levels in human hepatocytes infected with HBV genotype C for 12 days followed by exposure to conditioned supernatant from up to 5 uM compound treated PBMCs measured after 42 days
[23] = target: T1, TLR7 and TLR8 (Homo sapiens) (UniProt Q9NYK1+Q9NR97); experiment: Agonist activity at TLR7/8 in human PBMCs co-cultured with primary human hepatocytes infected with HBV genotype C for 12 days assessed as increase in MIP-1beta levels up to 5 uM measured after 42 days
T1 sequence (Q9NR97 whole entry, looked up): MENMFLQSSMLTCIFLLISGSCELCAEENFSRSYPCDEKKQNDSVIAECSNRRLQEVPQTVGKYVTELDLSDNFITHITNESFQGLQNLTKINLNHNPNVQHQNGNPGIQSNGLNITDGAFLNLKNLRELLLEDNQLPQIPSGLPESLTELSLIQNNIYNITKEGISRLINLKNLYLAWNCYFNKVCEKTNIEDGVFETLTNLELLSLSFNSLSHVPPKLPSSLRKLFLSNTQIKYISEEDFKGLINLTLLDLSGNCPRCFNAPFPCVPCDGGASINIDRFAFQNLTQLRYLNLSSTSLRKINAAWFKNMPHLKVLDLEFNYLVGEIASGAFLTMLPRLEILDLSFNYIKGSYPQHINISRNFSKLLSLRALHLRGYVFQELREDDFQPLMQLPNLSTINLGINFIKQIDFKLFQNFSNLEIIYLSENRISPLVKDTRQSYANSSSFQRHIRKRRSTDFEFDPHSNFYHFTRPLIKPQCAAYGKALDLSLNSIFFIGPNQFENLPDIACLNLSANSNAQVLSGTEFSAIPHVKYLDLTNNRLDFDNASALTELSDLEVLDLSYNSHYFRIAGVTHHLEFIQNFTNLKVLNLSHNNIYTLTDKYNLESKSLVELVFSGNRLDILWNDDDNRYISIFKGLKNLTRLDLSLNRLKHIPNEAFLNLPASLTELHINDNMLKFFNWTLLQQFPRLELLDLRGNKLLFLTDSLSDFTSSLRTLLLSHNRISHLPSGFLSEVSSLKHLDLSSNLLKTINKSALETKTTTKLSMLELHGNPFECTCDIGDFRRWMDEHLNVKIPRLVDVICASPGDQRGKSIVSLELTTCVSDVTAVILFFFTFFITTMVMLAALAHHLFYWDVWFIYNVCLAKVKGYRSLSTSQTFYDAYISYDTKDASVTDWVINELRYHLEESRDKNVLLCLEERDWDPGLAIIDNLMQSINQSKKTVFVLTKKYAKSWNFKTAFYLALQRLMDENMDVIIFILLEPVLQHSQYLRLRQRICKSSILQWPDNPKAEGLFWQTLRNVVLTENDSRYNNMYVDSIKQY
T1 sequence (Q9NYK1 whole entry, looked up): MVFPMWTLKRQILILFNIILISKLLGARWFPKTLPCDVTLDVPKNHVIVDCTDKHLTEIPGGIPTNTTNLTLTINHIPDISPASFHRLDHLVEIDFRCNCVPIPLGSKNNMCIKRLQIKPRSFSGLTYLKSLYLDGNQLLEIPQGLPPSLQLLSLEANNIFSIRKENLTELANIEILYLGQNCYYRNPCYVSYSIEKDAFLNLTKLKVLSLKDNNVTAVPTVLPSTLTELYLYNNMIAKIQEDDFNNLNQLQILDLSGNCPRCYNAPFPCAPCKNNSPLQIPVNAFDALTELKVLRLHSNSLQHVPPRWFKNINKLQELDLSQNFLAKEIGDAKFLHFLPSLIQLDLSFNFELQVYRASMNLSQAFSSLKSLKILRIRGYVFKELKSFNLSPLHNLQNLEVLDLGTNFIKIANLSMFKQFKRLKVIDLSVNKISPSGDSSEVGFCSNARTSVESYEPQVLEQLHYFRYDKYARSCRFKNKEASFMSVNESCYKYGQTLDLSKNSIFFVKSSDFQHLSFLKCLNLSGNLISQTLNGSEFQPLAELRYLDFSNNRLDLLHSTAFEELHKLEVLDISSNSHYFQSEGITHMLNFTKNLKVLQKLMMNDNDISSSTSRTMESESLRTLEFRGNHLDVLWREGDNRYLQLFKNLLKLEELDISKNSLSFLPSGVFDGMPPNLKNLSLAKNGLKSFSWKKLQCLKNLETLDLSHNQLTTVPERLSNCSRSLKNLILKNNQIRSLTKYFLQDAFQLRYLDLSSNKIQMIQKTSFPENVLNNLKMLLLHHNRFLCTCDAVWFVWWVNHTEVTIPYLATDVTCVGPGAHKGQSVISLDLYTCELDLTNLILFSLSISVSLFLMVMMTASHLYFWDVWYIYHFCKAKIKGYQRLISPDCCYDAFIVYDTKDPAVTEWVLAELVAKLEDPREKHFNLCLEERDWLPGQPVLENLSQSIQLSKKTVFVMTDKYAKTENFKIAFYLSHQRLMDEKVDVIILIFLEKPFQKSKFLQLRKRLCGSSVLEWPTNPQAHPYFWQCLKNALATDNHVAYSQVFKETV

[24] = target: T1, TLR7 and TLR8 (Homo sapiens); experiment: Agonist activity at TLR7/8 in human PBMCs co-cultured with primary human hepatocytes infected with HBV genotype C for 12 days assessed as increase in CXCL10 levels up to 5 uM measured after 42 days
Plasma [25] = experiment: Proinflammatory activity in C57BL/6J mouse plasma assessed as CXCL-1 levels at 30 mg/kg, po by multiplex assay (reference value: 230 pg/ml); format: functional
Cynomolgus monkey [26] = experiment: Induction of ISG response in cynomolgus monkey plasma assessed as upregulation of Isg15 mRNA expression at 3 mg/kg, po after 24 hrs by Fluidigm RT-qPCR analysis (reference value: 1); format: functional, Macaca fascicularis; procedure, shortened: as §1
Plasma [27] = experiment: Anti-inflammatory activity in C57BL/6J mouse plasma assessed as IL-10 levels at 10 mg/kg, po by multiplex assay (reference value: 120 pg/ml); format: functional; procedure, shortened: as §2
[28] = target: T1, TLR7 and TLR8 (Homo sapiens); experiment: Agonist activity at TLR7/8 in human PBMCs co-cultured with primary human hepatocytes infected with HBV genotype C for 12 days assessed as increase in GROalpha levels up to 5 uM measured after 42 days
Cynomolgus monkey [29] = experiment: Activation of monocytes in cynomolgus monkey plasma assessed as upregulation of MIP1 levels at 1 mg/kg, po after 24 hrs by Luminex assay (reference value: 37 pg/ml); format: functional, Macaca fascicularis
Cytochrome P450 2D6 = Cytochrome P450 2D6 (Homo sapiens, UniProt P10635); experiment: Inhibition of CYP2D6 (unknown origin); format: ADME
Cytochrome P450 2D6, sequence (P10635 whole entry): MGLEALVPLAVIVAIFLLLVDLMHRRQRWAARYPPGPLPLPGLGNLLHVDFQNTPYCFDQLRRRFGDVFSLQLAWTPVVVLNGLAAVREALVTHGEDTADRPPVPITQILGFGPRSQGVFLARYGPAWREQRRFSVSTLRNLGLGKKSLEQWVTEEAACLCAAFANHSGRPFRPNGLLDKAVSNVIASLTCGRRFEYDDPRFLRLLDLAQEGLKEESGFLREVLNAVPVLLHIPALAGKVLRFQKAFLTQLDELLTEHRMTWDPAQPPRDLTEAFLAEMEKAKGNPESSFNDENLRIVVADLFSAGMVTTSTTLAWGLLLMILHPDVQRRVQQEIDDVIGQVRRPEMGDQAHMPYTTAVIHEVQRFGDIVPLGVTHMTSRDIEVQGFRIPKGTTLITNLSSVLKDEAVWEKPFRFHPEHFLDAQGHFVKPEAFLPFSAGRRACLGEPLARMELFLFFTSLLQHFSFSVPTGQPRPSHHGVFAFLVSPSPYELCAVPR

[30] = target: T1, TLR7 and TLR8 (Homo sapiens); experiment: Agonist activity at TLR7/8 in human PBMCs co-cultured with primary human hepatocytes infected with HBV genotype C for 12 days assessed as increase in IL-1beta levels up to 5 uM measured after 42 days
[31] = Protein binding in mouse plasma fraction at 5 uM after 4.5 hrs LC-MS/MS-based rapid equilibrium dialysis method; format: ADME, cell-free; conditions: read-out: PPB (converted)

CCC[C@@H](CCO)Nc1nc(N)nc2c(F)cccc12
fold change (FC) (Cynomolgus monkey [1]): 560
Activity (Liver [2]): Below limit of detection
Activity (Plasma [3]): 630 pg/mL
Activity (Liver [4]): Below limit of detection
Activity (Plasma [5]): 480 pg/mL
fraction unbound at 4.5 h, 5 µM [6]: 0.47
Activity (Cynomolgus monkey [7]): 2020 pg/mL
Cmax [8]: 32 ng/g
Cmax [9]: 1420 ng/g
fold change (FC) (Plasma [10]): 15
Activity (Liver [11]): Below limit of detection
Activity (Cynomolgus monkey [12]): Below limit of detection
solubility [13]: > 4000 µg/mL
Activity (Plasma [14]): >10000 pg/mL
Activity (Cynomolgus monkey [15]): 2820 pg/mL
Activity (Liver [16]): 13600 pg/g
Activity (Liver [17]): 8330 pg/g
Activity (Liver [18]): 29525 pg/g
microsomal CLint at 1 µM [19]: 8 µL/min/mg
Activity (Cynomolgus monkey [20]): 3785 pg/mL
Activity (Liver [21]): 790 pg/g
Activity [22]: Active
Activity [23]: Active
Activity [24]: Active
Activity (Plasma [25]): >10000 pg/mL
fold change (FC) (Cynomolgus monkey [26]): 145
Activity (Plasma [27]): 29450 pg/mL
Activity [28]: Active
Activity (Cynomolgus monkey [29]): 44 pg/mL
IC50 (Cytochrome P450 2D6): 5.7 µM
Activity [30]: Active
fraction unbound at 4.5 h, 5 µM [31]: 0.4
